High-throughput results: PubChem BioAssay, Johns Hopkins Ion Channel Center
Hits are enriched below; roughly 3.7% of the tested compounds scored in any of these assays.
KCNQ1 pot: potentiators or activators of human KCNQ1 potassium channel | CHO-K1 KCNQ1, thallium flux FluxOR fluorescence; active compounds read high | B-score at 10 µM | 0.35% of 310,000 active;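 active = fluorescence ratio B-score, a plate-corrected score, at least three library SD, with initial intensity B-score within 5 SD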
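assay system = KCNQ1-transfected CHO-K1 cells | medium = assay buffer with matched DMSO | probe or stimulus = depolarizing K+/Tl+ stimulus, K2SO4 and Tl2SO4 each 12.5 mM in 5x stock | dosing = single dose | incubation = dye 90 min, compound 20 min, room temperature | detection = kinetic FluxOR fluorescence, 10 s baseline plus 110 s post-stimulus | evaluation = ratio B score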
hERG rescue: shields human hERG channel from block by proarrhythmic agents; activation (rescue from dofetilide block), less the hit threshold, % at 10 µM; CHO-hERG, FluxOR thallium flux, dofetilide IC70 present; Q12809; 0.51% of 310,000 active; AID 1511;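 active = activation above the mean of controls blocked by dofetilide plus 5 SD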;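 also: thallium influx through hERG after potassium depolarization seen as dye fluorescence rise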
Target sequence (Q12809 whole entry, looked up): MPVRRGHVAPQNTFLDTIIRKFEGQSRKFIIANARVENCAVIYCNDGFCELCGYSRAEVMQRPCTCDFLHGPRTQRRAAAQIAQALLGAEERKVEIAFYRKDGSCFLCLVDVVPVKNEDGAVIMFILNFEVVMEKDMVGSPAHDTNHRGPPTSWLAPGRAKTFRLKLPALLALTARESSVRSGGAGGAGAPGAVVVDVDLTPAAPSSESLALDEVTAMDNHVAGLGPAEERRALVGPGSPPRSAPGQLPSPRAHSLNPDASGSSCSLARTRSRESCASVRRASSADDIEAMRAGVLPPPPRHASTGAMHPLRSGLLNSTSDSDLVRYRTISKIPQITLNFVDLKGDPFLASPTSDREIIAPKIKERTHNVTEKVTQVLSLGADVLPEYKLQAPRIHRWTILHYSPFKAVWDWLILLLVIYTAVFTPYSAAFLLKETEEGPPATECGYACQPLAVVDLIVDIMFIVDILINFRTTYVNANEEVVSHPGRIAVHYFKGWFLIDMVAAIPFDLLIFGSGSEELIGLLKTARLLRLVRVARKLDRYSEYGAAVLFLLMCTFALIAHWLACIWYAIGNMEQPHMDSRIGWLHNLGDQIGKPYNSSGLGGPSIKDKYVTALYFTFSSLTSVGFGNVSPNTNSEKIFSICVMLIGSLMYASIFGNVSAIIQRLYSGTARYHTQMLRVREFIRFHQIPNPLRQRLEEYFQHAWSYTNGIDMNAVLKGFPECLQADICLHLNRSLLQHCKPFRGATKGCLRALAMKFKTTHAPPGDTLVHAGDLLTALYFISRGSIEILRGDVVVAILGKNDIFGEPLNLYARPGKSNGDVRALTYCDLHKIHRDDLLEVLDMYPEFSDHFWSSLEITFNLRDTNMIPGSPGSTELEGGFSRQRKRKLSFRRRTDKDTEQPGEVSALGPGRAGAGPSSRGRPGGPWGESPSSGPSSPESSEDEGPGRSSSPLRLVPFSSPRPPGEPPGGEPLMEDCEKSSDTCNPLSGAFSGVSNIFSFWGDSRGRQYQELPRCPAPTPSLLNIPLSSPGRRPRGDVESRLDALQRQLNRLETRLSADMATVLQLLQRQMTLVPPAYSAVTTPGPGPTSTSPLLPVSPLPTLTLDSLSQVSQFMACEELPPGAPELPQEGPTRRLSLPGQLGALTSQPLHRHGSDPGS
Kir21 block: inhibitors of mouse Kir2.1 inward-rectifier potassium channel. P35561. HEK293-Kir2.1, FluxOR thallium flux fluorescence; active compounds read low. B-score at 10 µM. 0.85% of 310,000 active. AID 1672;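 active = fluorescence ratio B-score at or below minus 3 SD of library scores, with starting-brightness B-score within 2 SD, cut at about -4.2 in these data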;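 also: channel flux triggered by added potassium and thallium sulfate stimulus; B-score of peak minus minimum fluorescence over baseline after thallium stimulus; more negative B-score means stronger Kir2.1 block with less thallium influx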
KCNQ1 block: inhibitors of human KCNQ1 potassium channel; CHO-K1 KCNQ1, FluxOR thallium flux fluorescence; active compounds read high; P51787; 1.3% of 310,000 active; B-score at 10 µM;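 active = compounds whose thallium flux B-score, printed positive for inhibition, exceeds three library SD while starting fluorescence stays within three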;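 also: channel opened by potassium depolarization with thallium stimulus after 20 min compound exposure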
KCNK9 block: human KCNK9 channel inhibition; Q9NPC2; HEK293 KCNK9, FluxOR thallium flux fluorescence; active compounds read low; B-score at 10 µM; 1.2% of 310,000 active; AID 488922;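 active = ratio B-score over 3 SD below the library mean, with starting fluorescence within 5 SD of its mean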;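 also: negative B-score means less thallium flux so channel inhibition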
KCNK3 block: human KCNK3 channel inhibition, primary screen; B-score at 10 µM; CHO-KCNK3 thallium flux, FluxOR fluorescence; active compounds read low; O14649; 0.84% of 340,000 active;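 active = B-score under library mean minus 4 SD, starting fluorescence ratio at most library mean plus 5 SD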;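 also: more negative B-score means stronger inhibition of thallium flux through KCNK3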
* = called active by the depositor; i = inactive; . = no result shown.

SMILES | KCNQ1 pot | hERG rescue | Kir21 block | KCNQ1 block | KCNK9 block | KCNK3 block
CCC(=O)NC(=S)NNC(=O)c1ccc(OC)cc1 | i | -7 | -0.63 | i | -7.2* | i
CC1CCCCC1n1c(=S)[nH]c2ccccc2c1=O (stereo unspecified) | 19* | 1 | 0.02 | i | i | i
COc1ccc(CCC(C)Nc2cccc(F)c2)cc1 (stereo unspecified) | i | -8 | 2.1 | i | -6.6* | i
O=C(c1cc(Br)c(Br)s1)N1CCc2ccccc2C1 | . | . | . | . | . | i
CCC[C@@H](CNC)NC[C@H](Cc1ccccc1)NCCCCc1ccccc1 | i | -11 | -4.5* | i | i | i
Cc1cccc(NC(=O)NNC(=O)COc2ccc3ccccc3c2)c1 | i | -4 | 0 | i | i | i
COc1ccc(Br)cc1CN(C)CC(=O)NCCc1ccc(S(N)(=O)=O)cc1 | i | -5 | -4.7* | i | i | i
CCCCNc1c(-c2cccc(-c3ccc(OC)cc3)c2)nc2cc(C)ccn12 | . | . | . | . | . | -8.7*
O=C(/C=C/c1cccc([N+](=O)[O-])c1)c1ccc([N+](=O)[O-])o1 | i | -22 | -0.99 | i | i | i
NC(=O)c1cc(S(=O)(=O)N2CCOCC2)cs1 | i | -7 | 0.03 | i | i | i
O=C(Cn1c(CO)nc2ccccc21)NCCc1ccccc1 | i | 7.3* | -1.6 | i | i | i
Cc1nnc(C)c2c(C)n(C(c3ccccc3)c3ccccc3)c(C)c12 | i | -22 | -4.5* | i | i | i
CCc1nnc(NC(=O)c2cccc(C(=O)Nc3nnc(CC)s3)n2)s1 | i | 4.9* | 1.3 | i | i | i
Cc1ccc(-c2nn(-c3ccccc3)cc2C2SCC(=O)N2Cc2ccccc2)o1 (stereo unspecified) | i | -20 | -0.66 | 7* | i | i
O=C(NNS(=O)(=O)c1ccc([N+](=O)[O-])cc1)c1ccc2ccccc2c1O | i | -26 | 3.6 | 7* | i | i
COC(=O)C1=C(C)N(Cc2ccccc2)C(=NCCCCO)N[C@H]1c1ccccc1 | i | -4 | -4.6* | i | i | .
CC(=O)Nc1ccc(NC(=O)CSc2ncc(C(=O)Nc3ccccc3)c(=O)n2C)cc1 | i | -12 | -0.99 | 7* | i | i
Cc1ccc(S(=O)(=O)NC(CC(C)C)C(=O)Oc2ccc3c4c(c(=O)oc3c2)CCC4)cc1 (stereo unspecified) | i | -7 | -0.15 | 6* | i | i
Cc1cc(Br)ccc1OCC(=O)NNC(=O)C(=O)Nc1ccccc1 | 92* | 51* | 0.37 | i | i | i
COc1ccc(-c2nnc(-c3ccc(C)cc3)o2)cc1 | i | -2 | -0.69 | i | i | i
CCN(c1ccccc1)S(=O)(=O)c1cccc(C(=O)NCCOc2ccccc2OC)c1 | . | . | . | . | . | i
COc1cc(OC)cc(C(=O)N2CC(=O)Nc3ccccc32)c1 | i | -7 | -0.08 | i | i | i
O=C(Cc1ccccc1F)Nc1ccc(S(=O)(=O)Nc2ncccn2)cc1 | i | -5 | -0.12 | i | i | i
O=C(Nc1nc(=S)ss1)c1ccc(Cl)cc1Cl | 15* | 41* | -2.7 | i | i | i
O=C(COC(=O)COc1cccc(C(F)(F)F)c1)NC1CCCC1 | i | -16 | -0.05 | i | i | i
SMILES | KCNQ1 pot | hERG rescue | Kir21 block | KCNQ1 block | KCNK9 block | KCNK3 block
COC(=O)c1cc(OC)c(OC)cc1NC(=S)Nc1cc(Cl)ccc1OC | i | -10 | 1 | i | i | i
CCOc1cc(CNc2ccc(O)cc2)ccc1OCc1ccc(Cl)cc1Cl | i | -2 | 2.2 | i | i | i
COc1ccc2c(c1)-c1nc(/N=C/c3c(O)ccc4ccccc34)sc1CC2 | i | -10 | 0.02 | 11* | i | i
COC(=O)CCNC(=O)Cn1cnc2sc3c(c2c1=O)CCCC3 | i | -7 | -0.04 | i | i | i
CSc1ccc(C(=O)N2CCc3ccc(NC(=O)c4ccccn4)cc3C2)cc1 | i | -11 | -0.99 | i | i | i
CCOc1cc(C)cc2oc(=O)cc(-c3ccccc3)c12 | i | -12 | -2.7 | i | -7* | i
COc1ccc(-c2nnc(SCC(=O)NC3CCCCC3)n2N)cc1 | . | . | . | . | . | i
COC(=O)c1ccccc1CSc1nsc(/C=C/N(C)C)c1C#N | i | -20 | -0.12 | 6* | i | i
CC(C)COc1ccc(-c2nn(-c3ccccc3)cc2/C=C2/SC(=S)N(CC(=O)O)C2=O)cc1 | 8* | -5 | 0.54 | i | i | i
O=C(Nc1ncccc1O)c1ccc(Cl)c(S(=O)(=O)N2CCCCC2)c1 | i | -16 | -1.6 | i | i | i
O=S(=O)(c1cccs1)N1CCN(CCc2ccccc2)CC1 | i | -3 | 0.42 | i | i | i
CN(CC(=O)Nc1cccc(F)c1)C(=O)CCc1nc2sc3c(c2c(=O)[nH]1)CCCC3 | i | -8 | 0.08 | i | i | i
CCCN(CC(=O)Nc1ccccc1OC)C(=O)c1nc2nc(C)ccn2n1 | . | . | . | . | . | i
CC(=O)Nc1cc2c(cc1Cl)-c1ccccc1C2O (stereo unspecified) | . | . | . | . | . | i
Oc1ccc2ccccc2c1N=Nc1ccccn1 | i | -6 | -2.4 | i | -7.3* | i
CCN(CC(=O)NCc1ccc(Cl)cc1)C(=O)CSc1ccc(F)cc1 | i | -11 | -4.5* | i | i | i
N/C(=N\O)c1cn(Cc2ccccc2Cl)c2ccccc12 | i | -12 | -3.6 | i | i | i
Cc1cc(C)c(OCC(=O)OC(C)C(=O)NCc2ccccc2)c(C)c1 (stereo unspecified) | . | . | . | . | . | i
CNC(=O)c1c(NC(=O)c2ccc(N3C(=O)CCC3=O)cc2)sc2c1CCC(C)C2 (stereo unspecified) | i | -22 | -0.94 | i | i | i
CCN(c1cccc(C)c1)S(=O)(=O)c1cnc[nH]1 | i | 5.3* | -3.4 | i | i | i
CCOC(=O)c1cccc(C(=O)Nc2nc3ccc(OC)cc3s2)n1 | 9* | 1 | 0.2 | i | i | i
C=CCNC(=O)/C(C#N)=C/c1ccccc1[N+](=O)[O-] | i | -11 | 2.1 | i | i | i
O=C(NC(=S)Nc1ccccc1F)c1ccc(Br)o1 | 77* | 32* | -0.25 | i | i | i
O=C1N(Cc2ccc(F)cc2)CCN1c1ccc(F)cc1 | 19* | -14 | -0.45 | i | i | i
Cn1cccc1C(=O)NNC(=O)COc1ccccc1F | i | -13 | 0.05 | i | i | i
O=C(CSc1n[nH]c(=O)n1C1CC1)c1c[nH]c2ccccc12 | . | . | . | . | . | i
